As a reminder, the MIC is the lowest concentration that inhibits growth of the organism. A lower MIC goes with a more susceptible organism.

Here are results for twelve molecules from ChEMBL document CHEMBL1155347, “Synthesis and antimicrobial activities of novel quinoline derivatives carrying 1,2,4-triazole moiety” (2009).

What all share (format): functional
Assay [1] deals with Staphylococcus aureus. The experiment in a line: Antibacterial activity against Staphylococcus aureus ATCC 25923 after 16 to 18 hrs by serial plate dilution method. Put shortly:
(§1)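 Drug serially diluted in Mueller–Hinton broth in tubes, adjusted to pH 5.0 with phosphate buffer. Inoculated with standardized bacterial suspension and incubated 16–18 h at 37 °C. MIC taken as lowest concentration with no visible growth.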

Assay [2] has as its system Aspergillus flavus. The experiment in a line: Antifungal activity against Aspergillus flavus NCIM 524 by serial plate dilution method.
The test system of assay [3] is Staphylococcus aureus. Kind of assay: Antibacterial activity against Staphylococcus aureus ATCC 25923 at MIC after 3 to 4 days by agar well diffusion method.
Assay [4] has as its system Aspergillus fumigatus. Kind of assay: Antifungal activity against Aspergillus fumigatus NCIM 902 at MIC after 3 to 4 days by agar well diffusion method. Summed up: (§2)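 Sabouraud agar (peptone, D-glucose, agar; pH 5.7) seeded with spore suspension made by transferring a loopful of fungus to 3 mL normal saline. Excess decanted, plates dried 1 h at 37 °C. Compounds in DMSO at MIC added to punched wells; DMSO control. Triplicate plates kept 3–4 days at 37 °C.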
Background: In agar diffusion tests the substance spreads into inoculated agar from a disc or well.

In assay [5] the test system is Pseudomonas aeruginosa. The experiment in a line: Antibacterial activity against Pseudomonas aeruginosa ATCC 27853 after 16 to 18 hrs by serial plate dilution method. Summed up:
as §1

Assay [6] deals with Escherichia coli. Kind of assay: Antibacterial activity against Escherichia coli ATCC 25922 at MIC after 3 to 4 days by agar well diffusion method.
The subject of assay [7] is Trichophyton mentagrophytes. The experiment in a line: Antifungal activity against recultured Trichophyton mentagrophytes at MIC after 3 to 4 days by agar well diffusion method. Summed up: as §2
In assay [8] the test system is Klebsiella pneumoniae. Kind of assay: Antibacterial activity against recultured Klebsiella pneumoniae at MIC after 3 to 4 days by agar well diffusion method.
Assay [9] has as its system Klebsiella pneumoniae. Kind of assay: Antibacterial activity against recultured Klebsiella pneumoniae after 16 to 18 hrs by serial plate dilution method. Put shortly: as §1
Assay [10] deals with Talaromyces marneffei. The experiment in a line: Antifungal activity against recultured Penicillium marneffei by serial plate dilution method.
The subject of assay [11] is Pseudomonas aeruginosa. Kind of assay: Antibacterial activity against Pseudomonas aeruginosa ATCC 27853 at MIC after 3 to 4 days by agar well diffusion method.
Assay [12] relates to Aspergillus fumigatus. The experiment in a line: Antifungal activity against Aspergillus fumigatus NCIM 902 by serial plate dilution method.
Assay [13] concerns Trichophyton mentagrophytes. The experiment in a line: Antifungal activity against recultured Trichophyton mentagrophytes by serial plate dilution method.
The test system of assay [14] is Escherichia coli. Kind of assay: Antibacterial activity against Escherichia coli ATCC 25922 after 16 to 18 hrs by serial plate dilution method. Put shortly:
as §1

Assay [15] concerns Aspergillus flavus. Kind of assay: Antifungal activity against Aspergillus flavus NCIM 524 at MIC after 3 to 4 days by agar well diffusion method. Summed up:
as §2

For assay [16], the system named is Talaromyces marneffei. Kind of assay: Antifungal activity against recultured Penicillium marneffei at MIC after 3 to 4 days by agar well diffusion method. Put shortly: as §2

Converted amounts (≈) assume the structure as drawn.

In the case of `Oc1c(-c2nnc(S)n2-c2ccccc2)cnc2c(C(F)(F)F)cccc12`, the minimal inhibitory concentration (MIC) in assay [1], in assay [2], in assay [5], in [9], in [10] and in [12] was 6.25 µg/mL (≈ 16.1 µM) in each case. Also, the MIC in assay [13] and in assay [14] was 6.25 µg/mL (≈ 16.1 µM) in each case. Moreover, the “inhibition zone (IZ)” value in [3] turned out to be 16 mm; in assay [4], 16 mm; in [6], 20 mm; in assay [7], 20 mm; in assay [8] it was 16 mm; in [11], 16 mm. Besides, the “inhibition zone (IZ)” value in assay [15] and in [16] was 16 mm each time.
With `COCCn1c(S)nnc1-c1cnc2c(C(F)(F)F)cccc2c1N1CCOCC1`, the minimum inhibitory concentration (MIC) in assay [1], in assay [2], in assay [5], in assay [9], in assay [10] and in assay [12] was 6.25 µg/mL (≈ 14.2 µM) throughout. Also, the MIC in [13] and in assay [14] was 6.25 µg/mL (≈ 14.2 µM) each time. In addition, the “inhibition zone (IZ)” value is 16 mm in [3]; 16 mm in assay [4]; 20 mm in assay [6]; 20 mm in [7]; 16 mm in assay [8]; 16 mm in assay [11]. In addition, the “inhibition zone (IZ)” value in assay [15] and in assay [16] was 16 mm in each case.
Take `FC(F)(F)c1cccc2c(NC3CCCCC3)c(-c3nnc(S)n3-c3ccccc3)cnc12`: the minimal inhibitory concentration (MIC) in assay [1], in assay [2], in assay [5], in [9], in assay [10] and in assay [12] was 6.25 µg/mL (≈ 13.3 µM) in each case. For the same molecule, the MIC in [13] and in assay [14] was 6.25 µg/mL (≈ 13.3 µM) each time. In addition, the “inhibition zone (IZ)” value in [3] is 16 mm; in [4] it was 16 mm; in assay [6] it was 20 mm; in assay [7], 20 mm; in assay [8], 16 mm; in assay [11] it was 16 mm. For the same molecule, the “inhibition zone (IZ)” value in [15] and in assay [16] was 16 mm in each case.
Take `CC(C)(C)CCNc1c(-c2nnc(S)n2-c2ccccc2)cnc2c(C(F)(F)F)cccc12`: the minimum inhibitory concentration (MIC) in [1], in assay [2], in assay [5], in assay [9], in [10] and in [12] was 6.25 µg/mL (≈ 13.3 µM) each time. Also, the minimal inhibitory concentration (MIC) in assay [13] and in assay [14] was 6.25 µg/mL (≈ 13.3 µM) throughout. For the same molecule, the “inhibition zone (IZ)” value is recorded as 16 mm in assay [3]; 16 mm in assay [4]; 20 mm in assay [6]; 20 mm in [7]; 16 mm in assay [8]; 16 mm in assay [11]. Also, the “inhibition zone (IZ)” value in [15] and in assay [16] was 16 mm in each case.
On to `O=C(O)c1cn(C2CC2)c2cc(N3CCNCC3)c(F)cc2c1=O` [CIPROFLOXACIN], for which the “inhibition zone (IZ)” value was found to be 22 mm in [3], 30 mm in assay [6], 23 mm in assay [8] and 25 mm in assay [11]. In assay [9], this molecule registered a minimum inhibitory concentration (MIC) of 6.25 µg/mL (≈ 18.9 µM).
As for `NCCN1CCN(c2c(-c3nnc(S)n3Cc3ccccc3)cnc3c(C(F)(F)F)cccc23)CC1`, the MIC in [1], in assay [2], in assay [5], in assay [9], in [10] and in [12] was 50 µg/mL (≈ 97.4 µM) throughout. Also, the values for the minimal inhibitory concentration (MIC) in assay [13] and in [14] were 50 µg/mL (≈ 97.4 µM) and 6.25 µg/mL (≈ 12.2 µM), respectively. Besides, the “inhibition zone (IZ)” value is under 10 mm in assay [3]; under 10 mm in [4]; 20 mm in assay [6]; under 10 mm in [7]; under 10 mm in assay [8]; under 10 mm in assay [11]. Moreover, the “inhibition zone (IZ)” value in assay [15] and in assay [16] was under 10 mm each time.
`COCCn1c(S)nnc1-c1cnc2c(C(F)(F)F)cccc2c1O`: the minimal inhibitory concentration (MIC) in assay [1], in [2], in assay [5], in assay [9], in assay [10] and in assay [12] was 6.25 µg/mL (≈ 16.9 µM) throughout. In addition, the MIC in [13] and in assay [14] was 6.25 µg/mL (≈ 16.9 µM) in each case. Moreover, the “inhibition zone (IZ)” value in [3] stood at 16 mm; in assay [4] it was 16 mm; in assay [6] it was 20 mm; in assay [7] it was 20 mm; in assay [8], 16 mm; in [11], 16 mm. The “inhibition zone (IZ)” value in assay [15] and in assay [16] was 16 mm each time.
Take `FC(F)(F)c1cccc2c(N3CCOCC3)c(-c3nnc(S)n3-c3ccccc3)cnc12`: the MIC in assay [1], in assay [2], in assay [5], in assay [9], in assay [10] and in assay [12] was 6.25 µg/mL (≈ 13.7 µM) each time. In addition, the minimum inhibitory concentration (MIC) in assay [13] and in assay [14] was 6.25 µg/mL (≈ 13.7 µM) each time. In addition, the “inhibition zone (IZ)” value was found to be 16 mm in [3]; 16 mm in assay [4]; 20 mm in assay [6]; 20 mm in [7]; 16 mm in assay [8]; 16 mm in assay [11]. The “inhibition zone (IZ)” value in assay [15] and in assay [16] was 16 mm each time.
As for `FC(F)(F)c1cccc2c(NC3CCCCC3)c(-c3nnc(S)n3Cc3ccccc3)cnc12`, the MIC in [1], in [2], in assay [5], in [9], in assay [10] and in assay [12] was 12.5 µg/mL (≈ 25.8 µM) each time. Further, the MIC in [13] and in assay [14] was 12.5 µg/mL (≈ 25.8 µM) throughout. Also, the “inhibition zone (IZ)” value in assay [3] was found to be 10 mm; in assay [4] it was 10 mm; in assay [6], 16 mm; in assay [7], 16 mm; in [8], 12 mm; in assay [11], 10 mm. The “inhibition zone (IZ)” value in assay [15] and in assay [16] was 10 mm each time.
As for `Oc1c(-c2nnc(S)n2Cc2ccccc2)cnc2c(C(F)(F)F)cccc12`, the minimal inhibitory concentration (MIC) in [1], in assay [2], in assay [5], in assay [9], in assay [10] and in [12] was 50 µg/mL (≈ 124 µM) throughout. The MIC in assay [13] and in assay [14] was 50 µg/mL (≈ 124 µM) throughout. Besides, the “inhibition zone (IZ)” value in assay [3], in assay [4], in assay [6], in assay [7], in assay [8] and in assay [11] was under 10 mm each time. Besides, the “inhibition zone (IZ)” value in assay [15] and in assay [16] was under 10 mm throughout.
In the case of `FC(F)(F)c1cccc2c(Cl)c(-c3nnc(S)n3Cc3ccccc3)cnc12`, the MIC in [1], in assay [2], in assay [5], in assay [9], in assay [10] and in assay [12] was 50 µg/mL (≈ 119 µM) each time. Besides, the MIC in assay [13] and in assay [14] was 50 µg/mL (≈ 119 µM) each time. In addition, the “inhibition zone (IZ)” value in assay [3], in assay [4], in assay [6], in assay [7], in [8] and in [11] was under 10 mm throughout. The “inhibition zone (IZ)” value in assay [15] and in assay [16] was under 10 mm in each case.
Consider `CC(C)(C)CCNc1c(-c2nnc(S)n2Cc2ccccc2)cnc2c(C(F)(F)F)cccc12`, for which the minimum inhibitory concentration (MIC) in assay [1], in assay [2], in [5], in assay [9], in [10] and in assay [12] was 12.5 µg/mL (≈ 25.7 µM) in each case. The MIC in [13] and in assay [14] was 12.5 µg/mL (≈ 25.7 µM) in each case. For the same molecule, the “inhibition zone (IZ)” value in assay [3] was determined as 10 mm; in assay [4], 10 mm; in assay [6], 16 mm; in assay [7] it was 16 mm; in [8], 12 mm; in assay [11], 10 mm. The “inhibition zone (IZ)” value in assay [15] and in assay [16] was 10 mm throughout.
